The test system of one series is BJ-hTERT cells. Nature of the series: Cell viability assay. As to conditions: noncancerous human skin fibroblasts, 40 µM, 72 h. Type of series: cell-based. Put shortly:
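Cells plated in 384-well format 24 h before dosing. A 10-mM DMSO stock was diluted in EMEM to 160 µM (4×) and added in triplicate to a final 40 µM. Incubated 68 h at 37 °C, then Alamar Blue for 4 h at 37 °C. Fluorescence read at ex 510 / em 590 nm; viability expressed relative to DMSO control wells.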

Another series deals with T1, human Gli1 (Homo sapiens, UniProt P08151).
T1 sequence (P08151 1-1106): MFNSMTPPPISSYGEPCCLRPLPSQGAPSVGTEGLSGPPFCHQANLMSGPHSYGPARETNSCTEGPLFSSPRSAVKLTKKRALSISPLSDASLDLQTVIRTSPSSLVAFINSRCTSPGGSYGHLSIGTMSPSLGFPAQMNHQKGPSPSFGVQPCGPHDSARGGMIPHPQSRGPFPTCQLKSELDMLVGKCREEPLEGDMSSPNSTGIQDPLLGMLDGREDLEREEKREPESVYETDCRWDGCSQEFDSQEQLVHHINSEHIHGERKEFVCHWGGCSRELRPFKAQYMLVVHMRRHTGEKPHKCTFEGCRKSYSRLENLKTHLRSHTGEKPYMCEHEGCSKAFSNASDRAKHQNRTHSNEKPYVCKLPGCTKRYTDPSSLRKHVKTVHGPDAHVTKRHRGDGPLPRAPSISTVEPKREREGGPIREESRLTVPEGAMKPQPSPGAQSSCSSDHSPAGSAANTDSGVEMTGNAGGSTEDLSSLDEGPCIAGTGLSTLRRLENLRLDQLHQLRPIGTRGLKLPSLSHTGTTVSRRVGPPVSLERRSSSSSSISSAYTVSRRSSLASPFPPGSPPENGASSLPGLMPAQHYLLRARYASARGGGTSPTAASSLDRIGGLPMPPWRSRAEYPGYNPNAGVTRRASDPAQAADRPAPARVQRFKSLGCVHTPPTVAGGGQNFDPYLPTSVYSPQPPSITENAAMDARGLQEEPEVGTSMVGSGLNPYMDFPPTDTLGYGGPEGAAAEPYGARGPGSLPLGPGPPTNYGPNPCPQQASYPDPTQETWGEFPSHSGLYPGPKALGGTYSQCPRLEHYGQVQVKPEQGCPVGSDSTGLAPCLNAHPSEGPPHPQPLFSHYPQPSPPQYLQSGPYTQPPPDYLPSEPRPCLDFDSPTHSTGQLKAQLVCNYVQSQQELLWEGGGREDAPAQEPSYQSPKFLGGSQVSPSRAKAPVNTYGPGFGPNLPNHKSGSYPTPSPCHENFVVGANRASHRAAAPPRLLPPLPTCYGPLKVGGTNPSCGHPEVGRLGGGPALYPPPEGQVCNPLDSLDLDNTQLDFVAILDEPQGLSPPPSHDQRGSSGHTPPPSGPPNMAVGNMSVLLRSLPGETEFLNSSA
Nature of the series: Gli-mediated transcription reporter assay in C3H10T1/2 cells with exogenous Gli1. Type of series: cell-based. As to conditions: for inhibition of Gli1-mediated transcription (Gli-reporter activity), in words: Gli1-transfected C3H10T1/2 cells, 24 h, 20 µM or 40 µM.

Series [1] in a line: Stability of compounds in C3H10T1/2 cell cultures. As to conditions: 24 hours. The format is in vitro ADME, mouse.
For the next series, the system named is C3H10T1/2 cells. Nature of the series: Toxicity towards C3H10T1/2 cells in the reporter assay. As to conditions: data not shown. The format is cell-based, mouse.
In another series the test system is endogenous Gli1. Kind of series: Gli-mediated transcription reporter assay in Rh30 cells. As to conditions: Rh30 cells without cotransfection of exogenous Gli1, 24 h, 10, 20 or 40 µM. The format is cell-based. Put shortly: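 Rh30 cells were grown in RPMI-1640 with 10% FBS at 37 °C, 5% CO2. At about 70% confluence they were transfected overnight with GliLuc-BS (500 ng/mL) and pRL-CMV (2.5 ng/mL) using Fugene6. Cells were replated, then dosed 18 h later for 24 h. Lysates were read by dual luciferase (firefly/Renilla). DMSO = 0% inhibition; triplicates, SE shown.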

The test system of another series is exogenous Gli1 protein. Nature of the series: Western blot of Gli1 protein levels in Gli1-transfected C3H10T1/2 cells. Type of series: cell-based, human.

Take `C[C@H](CNC(=O)Nc1ccc(O)cc1)c1cccc(C(=O)c2ccccc2)c1` [Compound 59, (S)-1-(2-(3-Benzoylphenyl)propyl)-3-(4-hydroxyphenyl)urea]: in the series on BJ-hTERT cells, the “cell viability / toxicity, BJ-hTERT” value is given as “toxic”. Further, the “inhibition of Gli1-mediated transcription (Gli-reporter activity), in words” value (from here on “inhibition … (Gli-reporter activity), in words”) against human Gli1 was “comparable to that of 36”.

Take `C[C@H](C(=O)NCCc1ccc(O)c(O)c1)c1cccc(C(=O)c2ccccc2)c1` [Compound 50, (S)-2-(3-Benzoylphenyl)-N-(3,4-dihydroxyphenethyl)propanamide]: the “stability in the C3H10T1/2 cell cultures” value in series [1] is “significant degradation”.

Regarding `C[C@H](CNC(=O)NCCc1ccc(O)cc1)c1cccc(C(=O)c2ccccc2)c1` [Compound 60, (S)-1-(2-(3-Benzoylphenyl)propyl)-3-(4-hydroxyphenethyl)urea], the “cell viability / toxicity, BJ-hTERT” value in the series with BJ-hTERT cells is listed as “toxic”. Moreover, the “inhibition … (Gli-reporter activity), in words” value against human Gli1 is on record as “comparable to that of 36”.

`C[C@H](C(=O)N(CCc1ccc(O)cc1)CCc1ccc(O)cc1)c1cccc(C(=O)c2ccccc2)c1` [Compound 65, (S)-2-(3-Benzoylphenyl)-N,N-bis(4-hydroxyphenethyl)propanamide]: the “stability in the C3H10T1/2 cell cultures” value in series [1] is given as “stable”. Besides, at human Gli1 (C3H10T1/2 cells, from IC50 values), the “inhibition selectivity of Gli1-mediated transcription over Gli2-mediated transcription” value is on record as “least selective”.

In the case of `C[C@H](C(=O)NCCc1ccc(O)cc1)c1cccc(C(=O)c2ccccc2)c1` [Compound 36, (S)-2-(3-Benzoylphenyl)-N-(4-hydroxyphenethyl)propanamide], the “toxicity towards the C3H10T1/2 cells” value in the series on C3H10T1/2 cells is listed as “minimal toxicity as compared to 32”. Besides, the “stability in the C3H10T1/2 cell cultures” value in series [1] is recorded as “stable”. For the same compound, the “cell viability / toxicity, BJ-hTERT” value with BJ-hTERT cells is listed as “without showing toxicity”. The “inhibition of Gli-reporter activity in Rh30 cells, in words” value with endogenous Gli1 is recorded as “downregulated”. The “inhibition … (Gli-reporter activity), in words” value against human Gli1 is given as “high activity”. In addition, the “exogenous Gli1 protein level” value in the series on exogenous Gli1 protein is given as “not reduced”.

`C[C@H](CNC(=O)CCc1ccc(O)cc1)c1cccc(C(=O)c2ccccc2)c1` [Compound 56, (S)-N-(2-(3-Benzoylphenyl)propyl)-3-(4-hydroxyphenyl)propanamide]: at human Gli1, the “inhibition … (Gli-reporter activity), in words” value was “modest increase in the potency”.

As for `COc1ccc2cc([C@@H](C)C(=O)NCCc3ccc(O)cc3)ccc2c1` [Compound 38, (R)-N-(4-Hydroxyphenethyl)-2-(6-methoxynaphthalen-2-yl)propanamide], the “inhibition … (Gli-reporter activity), in words” value at human Gli1 is given as “lower activity than did 35”.

On to `CC(C(=O)NCCc1ccc(O)cc1)c1cccc(C(=O)c2ccccc2)c1` (racemic) [Compound 37, (±)-2-(3-Benzoylphenyl)-N-(4-hydroxyphenethyl)propanamide], for which the “inhibition … (Gli-reporter activity), in words” value at human Gli1 is “lower activity than did 36”.

Regarding `COc1ccc(COC[C@@H](C)c2cccc(C(=O)c3ccccc3)c2)cc1` [Compound 58, (S)-(3-(1-(4-Methoxybenzyloxy)propan-2-yl)phenyl)(phenyl)methanone], at human Gli1, the “inhibition … (Gli-reporter activity), in words” value was “almost no activity”.

With `CCCN(CCc1ccc(O)cc1)C(=O)[C@@H](C)c1cccc(C(=O)c2ccccc2)c1` [Compound 63, (S)-2-(3-Benzoylphenyl)-N-(4-hydroxyphenethyl)-N-propylpropanamide], in series [1], the “stability in the C3H10T1/2 cell cultures” value is recorded as “stable”. Further, the “cell viability / toxicity, BJ-hTERT” value in the series with BJ-hTERT cells is “without showing toxicity”. Also, in the series with endogenous Gli1, the “inhibition of Gli-reporter activity in Rh30 cells, in words” value is “downregulated”. For the same compound, the “exogenous Gli1 protein level” value with exogenous Gli1 protein is reported as “not reduced”.

Turning to `C[C@H](C(=O)Nc1ccc(O)cc1)c1cccc(C(=O)c2ccccc2)c1` [Compound 54, (S)-2-(3-Benzoylphenyl)-N-(4-hydroxyphenyl)propanamide], the “inhibition … (Gli-reporter activity), in words” value against human Gli1 was “decreased activity”.

As for “(S)-2-(3-Benzoylphenyl)-N-(4-hydroxy-3-methoxyphenethyl)propanamide [Compound 51]”, the “inhibition … (Gli-reporter activity), in words” value at human Gli1 is “reduced the activity by about half”.

The record behind these values is publication PMC2853048 (Journal of medicinal chemistry, 2009).
